“Also recorded” adds a separate entry of the source.
What was measured:
CYP1B1 [1] = molecular target: T1, CYP1B1 (Homo sapiens, UniProt Q16678); test: CYP1B1 inhibition in live human HEK293 cells; type: cell-based
T1 sequence (Q16678 1-543): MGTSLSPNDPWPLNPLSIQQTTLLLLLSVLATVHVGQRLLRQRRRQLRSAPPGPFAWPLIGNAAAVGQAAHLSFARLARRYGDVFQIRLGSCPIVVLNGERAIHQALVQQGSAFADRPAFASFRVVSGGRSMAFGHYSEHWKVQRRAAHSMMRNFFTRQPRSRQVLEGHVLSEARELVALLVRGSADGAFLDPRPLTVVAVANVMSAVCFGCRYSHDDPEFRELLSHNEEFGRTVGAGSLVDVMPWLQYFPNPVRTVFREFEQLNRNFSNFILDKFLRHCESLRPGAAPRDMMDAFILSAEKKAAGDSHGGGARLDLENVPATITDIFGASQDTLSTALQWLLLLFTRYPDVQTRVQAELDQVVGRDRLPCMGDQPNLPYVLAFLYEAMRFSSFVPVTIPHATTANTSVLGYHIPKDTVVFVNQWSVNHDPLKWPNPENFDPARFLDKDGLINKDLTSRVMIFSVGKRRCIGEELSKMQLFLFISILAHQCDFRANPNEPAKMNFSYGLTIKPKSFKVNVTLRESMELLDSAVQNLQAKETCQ
Method in brief: (§1)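 Live recombinant HEK293 cells, each expressing a single human CYP isoform. IC50 from a four-parameter variable-slope sigmoidal (Hill) fit of uninhibited fraction against inhibitor concentration.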

[2] = system: CYP2A6, CYP2B6, CYP2C8, CYP2C9, CYP2C18, CYP2C19, CYP2D6, CYP2E1, CYP3A4; test: CYP2 and CYP3 subfamily panel inhibition in Sacchrosomes; type: biochemical; conditions: human, pH 7.4
Method in brief: (§2)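 Kinetic microplate assay, 15 min reaction, using recombinant human P450s expressed in S. cerevisiae microsomes. Run in 100 mM potassium phosphate pH 7.4 with an NADPH-regenerating system (final: 0.04 units G6PDH, 1.3 mM NADP+, 3.3 mM glucose-6-phosphate, 3.3 mM MgCl2, 50 μM sodium citrate). Reaction started with substrate plus NADPH system. Test compound serially diluted from 20 μM final (CYP2E1: from 10 μM), 0.5% DMSO final. IC50 from Hill fit.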

[3] = system: CYP1A1-overexpressing HEK293 cells; test: Protection of CYP1A1-overexpressing HEK293 cells from B[a]P toxicity; type: cell-based, human; conditions: compound at 3× IC50 concentration
Method in brief: (§3)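 CYP1A1-expressing adherent HEK293 cells exposed to B[a]P at 0.05–100 μM, alone or with test compound. Viability read by MTT and checked by sulforhodamine B. EC50 (B[a]P concentration for 50% viability loss) taken from a dose–response curve of viability versus log B[a]P concentration, averaged over three independent experiments.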

CYP1B1 [4] = molecular target: T1, CYP1B1; test: CYP1B1 inhibition in Sacchrosomes; type: biochemical
Method in brief: as §2

CYP1A1 [5] = molecular target: T2, CYP1A1 (Homo sapiens, UniProt P04798); test: CYP1A1 inhibition in yeast microsomes; type: biochemical
T2 sequence (P04798 1-512): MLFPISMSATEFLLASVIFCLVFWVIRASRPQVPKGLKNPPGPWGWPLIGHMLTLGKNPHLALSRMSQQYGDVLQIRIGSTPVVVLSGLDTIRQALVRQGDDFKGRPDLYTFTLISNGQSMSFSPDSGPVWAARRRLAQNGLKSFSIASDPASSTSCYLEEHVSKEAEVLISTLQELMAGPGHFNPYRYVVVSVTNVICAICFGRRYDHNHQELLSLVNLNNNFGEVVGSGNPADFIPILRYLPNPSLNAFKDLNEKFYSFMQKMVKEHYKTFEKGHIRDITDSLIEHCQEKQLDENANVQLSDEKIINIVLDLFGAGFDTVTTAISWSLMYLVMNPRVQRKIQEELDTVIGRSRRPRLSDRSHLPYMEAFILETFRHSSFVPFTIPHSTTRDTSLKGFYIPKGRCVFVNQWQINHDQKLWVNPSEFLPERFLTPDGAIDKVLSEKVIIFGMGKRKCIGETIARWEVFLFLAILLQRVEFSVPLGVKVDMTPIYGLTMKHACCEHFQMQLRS
Method in brief: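 Human CYP1A1 expressed in yeast microsomes (Sacchrosomes). […] IC50 from a four-parameter variable-slope sigmoidal (Hill) fit of uninhibited fraction against inhibitor concentration.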

CYP1A1 [6] = molecular target: T2, CYP1A1; test: CYP1A1 inhibition in live HEK293 cells overexpressing CYP1A1; type: cell-based; conditions: for inhibition at 10 µM: human, live HEK293 cells overexpressing CYP1A1, % inhibition of CYP1A1 at 10 μM (Mean ± SD) HEK293 cells, HEK293 cells overexpressing CYP1A1; for selectivity for CYP1A1 over CYP1B1: ratio of live cell IC50 values CYP1B1/CYP1A1
CYP1A2 [7] = molecular target: T3, CYP1A2 (Homo sapiens, UniProt P05177); test: CYP1A2 inhibition in Sacchrosomes; type: biochemical
T3 sequence (P05177 1-516): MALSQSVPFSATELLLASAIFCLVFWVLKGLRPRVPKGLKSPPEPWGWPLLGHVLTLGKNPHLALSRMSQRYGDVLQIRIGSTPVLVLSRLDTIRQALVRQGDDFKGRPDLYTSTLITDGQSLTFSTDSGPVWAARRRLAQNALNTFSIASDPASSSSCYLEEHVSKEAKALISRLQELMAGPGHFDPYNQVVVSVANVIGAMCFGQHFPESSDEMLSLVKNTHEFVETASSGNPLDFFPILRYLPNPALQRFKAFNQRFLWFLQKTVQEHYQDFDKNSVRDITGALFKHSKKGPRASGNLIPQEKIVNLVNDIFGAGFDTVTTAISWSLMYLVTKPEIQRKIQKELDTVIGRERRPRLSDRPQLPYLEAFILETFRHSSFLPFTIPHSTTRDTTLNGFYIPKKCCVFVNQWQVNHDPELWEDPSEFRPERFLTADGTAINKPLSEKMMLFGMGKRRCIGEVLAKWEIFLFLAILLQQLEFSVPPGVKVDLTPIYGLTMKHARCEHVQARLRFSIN
Method in brief: as §2

CYP1A2 [8] = molecular target: T3, CYP1A2; test: CYP1A2 inhibition in live human HEK293 cells; type: cell-based
Method in brief: as §1

CYP3A4 = CYP3A4 (Homo sapiens, UniProt P08684); test: CYP3A4 inhibition in live human HEK293 cells; type: cell-based
Method in brief: as §1

CYP2D6 = CYP2D6 (Homo sapiens, UniProt P10635); test: CYP2D6 inhibition in live human HEK293 cells; type: cell-based
Method in brief: as §1

[9] = Protection of CYP1A1-overexpressing HEK293 cells from B[a]P toxicity; type: cell-based, human; conditions: human, CYP1A1-overexpressing HEK293 cells
Method in brief: as §3

normal HEK293 cells = test: B[a]P toxicity in normal HEK293 cells; type: cell-based; conditions: Homo sapiens, HEK293, read-out: EC50 of B[a]P in normal HEK293 cells
Method in brief: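 Adherent HEK293 cells exposed to a concentration series of B[a]P; viability read by MTT assay. EC50 is the B[a]P concentration giving 50% loss of viability, taken from a dose–response curve of viability versus log B[a]P concentration.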

Calu-1 cells = test: FACS cell cycle analysis of Calu-1 lung cancer cells treated with B[a]P; type: cell-based, human; conditions: Calu-1 (p53-null); 4l at 3× IC50 before 15 μM B[a]P
Method in brief: (§4)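 CYP1A1 expression in the cells confirmed by western blot. Cells preincubated 20 h with test compound, exposed to 15 μM B[a]P for 3 h, then released into fresh medium for 57 h. Cells trypsinised, PBS-washed and fixed 1 h in 70% ethanol at −20 °C. Treated with RNase (0.5 mg/mL) and stained with propidium iodide (50 μg/mL) for 1 h at 4 °C in the dark. Single cells gated; about 10 000 events collected; % G0/G1, S and G2/M reported.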

A549 cells = test: FACS cell cycle analysis of A549 lung cancer cells treated with B[a]P; type: cell-based, human; conditions: A549 (p53+); 4l at 3× IC50 before 15 μM B[a]P
Method in brief: as §4

Sequence of CYP2D6 (P10635 whole entry): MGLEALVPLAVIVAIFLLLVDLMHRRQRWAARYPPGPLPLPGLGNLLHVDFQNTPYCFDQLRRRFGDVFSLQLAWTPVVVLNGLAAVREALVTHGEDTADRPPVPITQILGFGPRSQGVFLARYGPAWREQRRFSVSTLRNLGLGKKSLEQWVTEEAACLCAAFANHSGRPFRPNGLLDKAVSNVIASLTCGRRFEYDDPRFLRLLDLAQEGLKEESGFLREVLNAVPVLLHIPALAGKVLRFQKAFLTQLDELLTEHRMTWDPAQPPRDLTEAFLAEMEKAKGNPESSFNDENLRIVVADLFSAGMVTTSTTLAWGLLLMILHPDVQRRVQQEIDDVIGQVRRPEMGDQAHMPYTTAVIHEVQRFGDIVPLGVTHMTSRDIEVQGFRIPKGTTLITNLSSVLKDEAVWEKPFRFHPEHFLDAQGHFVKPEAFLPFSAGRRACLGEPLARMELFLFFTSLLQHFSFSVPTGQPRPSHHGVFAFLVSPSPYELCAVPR
Sequence of CYP3A4 (P08684 whole entry): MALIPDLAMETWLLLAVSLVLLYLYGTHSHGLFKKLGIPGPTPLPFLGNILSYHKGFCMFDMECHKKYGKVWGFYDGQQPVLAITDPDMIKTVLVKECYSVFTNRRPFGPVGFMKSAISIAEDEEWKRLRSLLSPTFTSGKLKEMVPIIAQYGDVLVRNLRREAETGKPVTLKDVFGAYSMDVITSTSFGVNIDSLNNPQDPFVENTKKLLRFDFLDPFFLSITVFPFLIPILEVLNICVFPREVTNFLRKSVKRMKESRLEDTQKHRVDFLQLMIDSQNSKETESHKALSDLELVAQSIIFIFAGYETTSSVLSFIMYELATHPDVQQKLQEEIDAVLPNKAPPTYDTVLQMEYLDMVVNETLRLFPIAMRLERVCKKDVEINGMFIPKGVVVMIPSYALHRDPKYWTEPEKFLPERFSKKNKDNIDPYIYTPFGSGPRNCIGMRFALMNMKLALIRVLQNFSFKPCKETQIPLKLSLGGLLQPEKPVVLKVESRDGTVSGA

SMILES	IC50 (CYP1B1 [1]) [nM]	IC50 at 15 min [2] [nM]	protection from CYP1A1-mediated B[a]P toxicity [3]	IC50 (CYP1B1 [4]) [nM]	IC50 (CYP1A1 [5]) [nM]	inhibition at 10 µM (CYP1A1 [5]; human, % inhibition of CYP1A1 at 10 μM (Mean ± SD) Sacchrosomes, 10 μM, Sacchrosomes) [%]	IC50 (CYP1A1 [6]) [nM]	inhibition at 10 µM (CYP1A1 [6]) [%]	IC50 (CYP1A2 [7]) [nM]	IC50 (CYP1A2 [8]) [nM]	IC50 (CYP3A4) [nM]	IC50 (CYP2D6) [nM]	selectivity for CYP1A1 over CYP1B1 (CYP1A1 [6]) [fold]	EC50 [9] [nM]	EC50 (normal HEK293 cells) [nM]	effect on B[a]P-mediated S-phase block (Calu-1 cells)	effect on B[a]P-mediated S-phase block (A549 cells)
COc1c(C(=O)C=Cc2cccnc2)c(O)c(OC)c2occc12 [3g, 1-(6-Hydroxy-4,7-dimethoxybenzofuran-5-yl)-3-(pyridin-3-yl)prop-2-en-1-one]	270	> 20000	completely protected	660 ± 40	340 ± 30	97	470	99	170 ± 20								
COc1c2c(c(OC)c3occc13)OC(c1ccccc1)CC2=O (stereo not drawn) [4a, 4,9-Dimethoxy-7-phenyl-6,7-dihydro-5H-furo[3,2-g]chromen-5-one]	566 ± 80						1840 ± 140	87		> 10000	> 10000	> 10000					
COc1c2c(c(OC)c3occc13)OC(c1cccnc1)CC2=O (stereo not drawn) [4e, 4,9-Dimethoxy-7-(pyridin-3-yl)-6,7-dihydro-5H-furo[3,2-g]chromen-5-one]	4160 ± 250						450 ± 60			> 10000	> 10000	> 10000	9.2				
c1ccc2c(c1)cc1ccc3cccc4ccc2c1c34 [B[a]P, benzo[a]pyrene, reference compound]														1400	14000		
COc1c2c(c(OC)c3occc13)OC(c1ccc(F)c(Br)c1)CC2=O (stereo not drawn) [4l, 7-(3-Bromo-4-fluorophenyl)-4,9-dimethoxy-6,7-dihydro-5H-furo[3,2-g]chromen-5-one]	23800 ± 1200		completely protected				140 ± 40			> 10000	> 10000	> 10000	170			restored into the cell cycle; also recorded: preponderantly released from the block; also recorded: prevented manifestation of B[a]P-mediated S-phase block	restored into the cell cycle; also recorded: preponderantly released from the block; also recorded: prevented manifestation of B[a]P-mediated S-phase block
COc1c(C(=O)C=Cc2ccsc2)c(O)c(OC)c2occc12 [3r, 1-(6-Hydroxy-4,7-dimethoxybenzofuran-5-yl)-3-(thiophen-3-yl)prop-2-en-1-one]		> 20000		780 ± 40	280 ± 30				4200 ± 800								

From PMC6645225 (ACS Omega, 2018)
